Screening data: PubChem BioAssay, several laboratories
RanGTP-Impb inh: disruptors of Ran-importin-beta complex formation – biochemical, FRET, CFP-Ran, YFP-importin-beta, homogeneous, primary screen | cell-free CFP-Ran/YFP-importin-beta FRET ratio | inhibition, % (no concentration beside the values) | 300,000 compounds, 1.1% hits | AID 2216;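 active means more than half of the replicate wells show a fall in the fluorescence ratio signal beyond about 16%, limit read from the data, passing the limit was not always enough; inconclusive means exactly half of the replicate wells pass the set limit; inactive means fewer than half of replicates pass the limit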;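 further: 0% = DMSO wells and 100% = Ran loaded with GDP instead of GTP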
proKLK7 act: activators of human kallikrein-7 zymogen; activation, % at 7 µM; purified proKLK7, EDANS-DABCYL substrate fluorescence; 100% is mature enzyme control, 0% vehicle; 370,000 compounds, 0.9% hits;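 active means activation above the mean of all tested compounds plus 3 SD, computed per campaign excluding outliers beyond control limits, cut at about 13% in these data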
MEX-5 binding: C. elegans MEX-5 TCR-2 RNA binding activity | Q9XUB2 | MEX-5/FITC-TCR2 RNA binding, fluorescence polarization; active compounds read low | activity score (negative = inhibition of binding), % at 10 µM | 300,000 compounds, 0.38% hits | AID 1832;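 active means inhibition past about -25% in most replicates, and total fluorescence under double the plate's negative control median, limit read from the data; inconclusive means replicates evenly split on the limit, or fluorescence at least double controls; inactive means too little inhibition in most replicates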;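 further: 0% = DMSO and -100% = 5 µM competing unlabeled TCR2 RNA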
Target sequence (Q9XUB2 whole entry, looked up): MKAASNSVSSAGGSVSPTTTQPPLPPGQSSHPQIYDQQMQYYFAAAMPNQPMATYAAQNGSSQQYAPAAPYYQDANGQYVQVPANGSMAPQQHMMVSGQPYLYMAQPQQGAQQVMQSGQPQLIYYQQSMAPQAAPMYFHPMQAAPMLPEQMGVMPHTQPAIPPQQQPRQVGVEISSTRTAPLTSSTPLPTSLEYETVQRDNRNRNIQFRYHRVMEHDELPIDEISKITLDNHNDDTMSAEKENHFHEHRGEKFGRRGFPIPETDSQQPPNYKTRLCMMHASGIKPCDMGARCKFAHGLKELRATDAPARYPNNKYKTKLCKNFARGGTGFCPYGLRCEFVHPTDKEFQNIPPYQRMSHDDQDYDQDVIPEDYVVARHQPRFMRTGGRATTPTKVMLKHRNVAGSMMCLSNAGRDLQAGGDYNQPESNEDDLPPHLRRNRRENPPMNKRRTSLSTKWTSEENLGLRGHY
Runt-CBFb FRET: blocks binding of human RUNX1 Runt domain to CBFb. Q01196+Q13951. Cerulean-Runt/Venus-CBFb FRET ratio 530/480, 1 h. inhibition, % at 20 µM. 220,000 compounds, 0.46% hits;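 active means inhibition over about 50% at 20 µM in the single-dose screen, limit read from the data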;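 further: 0% = DMSO wells and 100% = excess unlabeled CBFb competitor control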
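test system = Cerulean-Runt domain fusion protein, energy donor | probe or stimulus = Venus-CBFb binding partner, 100 nM | incubation = two 1 h room-temperature incubations shielded from light | detection = fluorescence energy transfer, 422 nm excitation, 530/480 nm emission | measure = loss of energy transfer signal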
Runt-SMMHC FRET: inhibitors of human RUNX1 Runt domain binding to CBFb-SMMHC | 220,000 compounds, 0.74% hits | inhibition, % at 20 µM | Cerulean-Runt/Venus-CBFb-SMMHC FRET ratio 530/480, 1 h | AID 1434 | Q01196+Q13951;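 active means mean inhibition across duplicate retests at 20 µM reaching about 50%, limit read from the data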;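 further: 0% = DMSO wells and 100% = wells with excess untagged CBFb-SMMHC; inhibitors lower the FRET ratio by blocking Runt binding to CBFb-SMMHC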
KLK7 act conf: proKLK7 activation, confirmation; shares compounds with proKLK7 act; purified proKLK7, EDANS-DABCYL substrate fluorescence; scaled: vehicle 0, mature enzyme 100; activation, % at 7 µM; 3,200 compounds, 68% hits; AID 686949;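 active means activation, as change over the incubation, above the mean of all tested compounds plus 3 SD, cut at about 13% in these data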
EDANS-DABCYL int: counter-screen for kallikrein-7 activators: EDANS-DABCYL optical interference. activation, % at 7 µM. AID 686952. shares compounds with proKLK7 act. EDANS-DABCYL substrate fluorescence interference, no enzyme, 4 h; solvent 0%, active enzyme control 100%. 3,200 compounds, 80% hits;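 active means activation above the all-compound mean plus 3 SD, ignoring values outside control-based bounds, cut at about 4.8% in these data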;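 further: value is the 4 h activation minus the activation read at time zero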
* marks the source's active call; other numbers are inactive results; ? = inconclusive; nt = no result shown. An excerpt weighted towards active compounds, which were near 2.1% of everything screened.

SMILES	RanGTP-Impb inh	proKLK7 act	MEX-5 binding	Runt-CBFb FRET	Runt-SMMHC FRET	KLK7 act conf	EDANS-DABCYL int
CCC(C)(C)NC(=O)CN(C(=O)C(=O)Nc1ccc2c(c1)OCCO2)C1CC1	3	0	1	nt	nt	nt	nt
CCn1nc(NS(=O)(=O)c2ccc(NC(C)=O)cc2)c2cc3cc(C)ccc3nc21	7	0	0	nt	nt	nt	nt
COc1cc(C(=O)Nc2cccc(-c3cn4cccnc4n3)c2)cc(OC)c1OC	7	30*	1	0	-4	-9	-11
O=C(NC(=S)Nc1cccc2ncccc12)c1ccco1	5	-1	0	6	0	nt	nt
CN1CCN(C(=O)c2ccc(-c3cccs3)s2)CC1	3	32*	-1	1	3	6	5.3*
O=C(COC(=O)Cn1cnc2ccccc21)Nc1ccc(F)c(F)c1	nt	0	nt	nt	nt	nt	nt
C=CCN1C=C/C(=C\C=C(C#N)C#N)c2ccccc21	-6	0	7	0	15	nt	nt
Nc1ccc2c(C(F)(F)F)cc(C(F)(F)F)nc2n1	2	38*	0	2	6	47*	42*
O=c1ccc2ccc(O)cc2o1	nt	51*	nt	nt	nt	64*	70*
C[C@@H]1COc2cc(Br)ccc2S(=O)(=O)N1Cc1cn(CCC2OCCCO2)nn1	nt	0	nt	nt	nt	nt	nt
CC(=O)c1c(C)nc2nonc2c1N	1	16*	0	-6	-78	33*	38*
CC(C)[C@@H]1CC2=C(C(=O)OC(C)(C)O2)[C@H](CCc2ccccc2)O1	nt	0	nt	nt	nt	nt	nt
Cc1cc(C)c2cc3c(ccn3C3OC[C@H](O)[C@H](O)[C@H]3O)cc2n1 (some centres undefined)	-110	23*	-13	-113	-174	48*	47*
COc1cc(-c2nc3cnccn3c2NC(C)(C)CC(C)(C)C)ccc1O	-1	-31	1	nt	nt	nt	nt
OC1CN=C2CCCc3c2n(c2ccc(Cl)cc32)C1 (centres undefined)	-14	17*	-11	-2	-19	-38	-28
CCN(CC)C(=O)c1ccc2c(c1)nnn2C	3	16*	2	0	-1	0	0
Cn1nccc1-c1coc2c(C(=O)NCc3ccccc3)cccc12	nt	0	nt	nt	nt	nt	nt
Cc1ccc(Cn2cc(COC(=O)NCCc3c[nH]c4ccccc34)nn2)cc1	nt	-1	nt	nt	nt	nt	nt
CCCCn1c(N)c(N(C(=O)CSc2nnnn2-c2ccc(C)cc2)C2CCCC2)c(=O)[nH]c1=O	nt	0	nt	nt	nt	nt	nt
COc1ccc(-c2cc3ccc(OCC(=O)NCC4CCC(C(=O)O)CC4)cc3oc2=O)cc1 (centres undefined)	5	64*	0	nt	nt	54*	74*
COc1ccc(OC)c(/C=C/C(=O)N2CCCc3ccccc32)c1	7	1	0	-3	1	nt	nt
O=C(Nc1ccc(O)c(C(=O)O)c1)Oc1ccccc1	-5	26*	0	2	1	30*	28*
Cc1c(O)ccc2c3c(c(=O)oc12)CCCC3	nt	32*	nt	75*	90*	71*	64*
Cc1ccc(-c2nc3c4ccccc4ccn3c2Cc2cccc(F)c2)cc1	nt	-9	nt	nt	nt	nt	nt
CCOC(=O)C1C(=O)C=C(c2ccc(C)cc2)CC1c1ccco1 (centres undefined)	?	1	-2	10	10	nt	nt
O=C(c1ccco1)N1CCN(C2CN(Cc3ccc(F)cc3)S(=O)(=O)C2)CC1 (centres undefined)	nt	0	nt	nt	nt	nt	nt
CC(C)c1cc(NCCOCCO)n2c(nc3ccccc32)c1C#N	?	54*	-1	nt	nt	52*	50*
